Blank lines part the entries; values can stand above or below the molecule they belong to. The source made the active and inactive calls. The calls are words filed in the database; no cut-off is given here.
Experiments:
[1] = target: 72 kDa type IV collagenase (Homo sapiens) (UniProt P08253); assay: Inhibition of MMP2 activity in human U87MG cells at 10 uM […] by gelatin zymographic method; format: cell-based
[2] = tested on: U-87 MG; assay: Up regulation of CYYR1-AS1 gene expression in human U87MG cells at 16 uM incubated for 4 hrs followed by bromouridine addition during last 30 mins of incubation by TRIzol-reagent based Bru-Seq analysis relative to control; format: functional, U-87MG ATCC
Outline: (§1)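 U87MG cells exposed to compound or DMSO vehicle for 4 h, with 2 mM bromouridine added for the final 30 min. Total RNA isolated with TRIzol; Bru-labelled nascent RNA captured on anti-BrdU antibody-conjugated magnetic beads and sequenced. Transcript abundance expressed as RPKM relative to DMSO. Experiment performed once.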

[3] = tested on: U-87 MG; assay: Up regulation of EID3 gene expression in human U87MG cells at 16 uM incubated for 4 hrs followed by bromouridine addition during last 30 mins of incubation by TRIzol-reagent based Bru-Seq analysis relative to control; format: functional, U-87MG ATCC; outline: as §1
[4] = tested on: U-87 MG; assay: Down regulation of KCTD4 gene expression in human U87MG cells at 16 uM incubated for 4 hrs followed by bromouridine addition during last 30 mins of incubation by TRIzol-reagent based Bru-Seq analysis relative to control; format: functional, U-87MG ATCC
[5] = tested on: U-87 MG; assay: Up regulation of TXNRD1 gene expression in human U87MG cells at 16 uM incubated for 4 hrs followed by bromouridine addition during last 30 mins of incubation by TRIzol-reagent based Bru-Seq analysis relative to control; format: functional, U-87MG ATCC
[6] = tested on: U-87 MG; assay: Down regulation of STRA6 gene expression in human U87MG cells at 16 uM incubated for 4 hrs followed by bromouridine addition during last 30 mins of incubation by TRIzol-reagent based Bru-Seq analysis relative to control; format: functional, U-87MG ATCC; outline: as §1
[7] = tested on: U-87 MG; assay: Down regulation of E2F1 gene expression in human U87MG cells at 16 uM incubated for 4 hrs followed by bromouridine addition during last 30 mins of incubation by TRIzol-reagent based Bru-Seq analysis; format: functional, cell-based; conditions: U-87MG ATCC
[8] = tested on: U-87 MG; assay: Up regulation of BCO2 gene expression in human U87MG cells at 16 uM incubated for 4 hrs followed by bromouridine addition during last 30 mins of incubation by TRIzol-reagent based Bru-Seq analysis relative to control; format: functional, U-87MG ATCC; outline: as §1
[9] = tested on: U-87 MG; assay: Down regulation of AC010931.3 gene expression in human U87MG cells at 16 uM incubated for 4 hrs followed by bromouridine addition during last 30 mins of incubation by TRIzol-reagent based Bru-Seq analysis relative to control; format: functional, U-87MG ATCC
[10] = tested on: U-87 MG; assay: Down regulation of RAD51 gene expression in human U87MG cells at 16 uM incubated for 4 hrs followed by bromouridine addition during last 30 mins of incubation by TRIzol-reagent based Bru-Seq analysis; format: functional, cell-based; conditions: U-87MG ATCC
Outline: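 Bru-seq in U87MG cells treated at 16 μM for 4 h; 2 mM bromouridine present during the last 30 min. TRIzol total RNA, then anti-BrdU bead capture of labelled RNA and sequencing. Readout is RPKM traces versus DMSO control. Performed once.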

[11] = tested on: U-87 MG; assay: Up regulation of ADAMTS5 gene expression in human U87MG cells at 10 uM incubated for 4 hrs followed by bromouridine addition during last 30 mins of incubation by TRIzol-reagent based Bru-Seq analysis relative to control; format: functional, U-87MG ATCC; outline: as §1
[12] = tested on: U-87 MG; assay: Up regulation of NR4A1 gene expression in human U87MG cells at 10 uM incubated for 4 hrs followed by bromouridine addition during last 30 mins of incubation by TRIzol-reagent based Bru-Seq analysis relative to control; format: functional, U-87MG ATCC; outline: as §1
[13] = tested on: U-87 MG; assay: Down regulation of AKAP5 gene expression in human U87MG cells at 10 uM incubated for 4 hrs followed by bromouridine addition during last 30 mins of incubation by TRIzol-reagent based Bru-Seq analysis relative to control; format: functional, U-87MG ATCC
[14] = tested on: U-87 MG; assay: Down regulation of FKBP7 gene expression in human U87MG cells at 10 uM incubated for 4 hrs followed by bromouridine addition during last 30 mins of incubation by TRIzol-reagent based Bru-Seq analysis relative to control; format: functional, U-87MG ATCC
[15] = tested on: U-87 MG; assay: Up regulation of TM4SF19-TCTEX1D2 gene expression in human U87MG cells at 10 uM incubated for 4 hrs followed by bromouridine addition during last 30 mins of incubation by TRIzol-reagent based Bru-Seq analysis relative to control; format: functional, U-87MG ATCC
Outline: (§2)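 U87MG cells treated 4 h with test compound (10 or 16 μM, as per line) or DMSO; 2 mM bromouridine added for final 30 min. Total RNA isolated with TRIzol, Bru-labelled nascent RNA captured with anti-BrdU antibody magnetic beads and sequenced; transcript abundance (RPKM) compared with DMSO control. Single experiment.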

[16] = tested on: U-87 MG; assay: Down regulation of C11orf87 gene expression in human U87MG cells at 10 uM incubated for 4 hrs followed by bromouridine addition during last 30 mins of incubation by TRIzol-reagent based Bru-Seq analysis relative to control; format: functional, U-87MG ATCC
[17] = tested on: U-87 MG; assay: Up regulation of NGF gene expression in human U87MG cells at 10 uM incubated for 4 hrs followed by bromouridine addition during last 30 mins of incubation by TRIzol-reagent based Bru-Seq analysis relative to control; format: functional, U-87MG ATCC; outline: as §1
[18] = tested on: U-87 MG; assay: Up regulation of NMRAL2P gene expression in human U87MG cells at 10 uM incubated for 4 hrs followed by bromouridine addition during last 30 mins of incubation by TRIzol-reagent based Bru-Seq analysis relative to control; format: functional, U-87MG ATCC
Outline: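 Nascent transcription (Bru-seq) in U87MG cells: treatment at 10 μM for 4 h, with 2 mM bromouridine added for the final 30 min. Total RNA isolated with TRIzol; Bru-labelled RNA captured using anti-BrdU antibody on magnetic beads, then sequenced. Transcript traces reported as RPKM compared with DMSO-treated cells. Single experiment.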

[19] = tested on: U-87 MG; assay: Up regulation of ATP6 V0D2 gene expression in human U87MG cells at 10 uM incubated for 4 hrs followed by bromouridine addition during last 30 mins of incubation by TRIzol-reagent based Bru-Seq analysis relative to control; format: functional, U-87MG ATCC; outline: as §1
[20] = tested on: U-87 MG; assay: Down regulation of CTHRC1 gene expression in human U87MG cells at 10 uM incubated for 4 hrs followed by bromouridine addition during last 30 mins of incubation by TRIzol-reagent based Bru-Seq analysis relative to control; format: functional, U-87MG ATCC
[21] = tested on: U-87 MG; assay: Down regulation of FBXO43 gene expression in human U87MG cells at 10 uM incubated for 4 hrs followed by bromouridine addition during last 30 mins of incubation by TRIzol-reagent based Bru-Seq analysis relative to control; format: functional, U-87MG ATCC; outline: as §1
[22] = tested on: U-87 MG; assay: Up regulation of TRIB3 gene expression in human U87MG cells at 10 uM incubated for 4 hrs followed by bromouridine addition during last 30 mins of incubation by TRIzol-reagent based Bru-Seq analysis relative to control; format: functional, U-87MG ATCC; outline: as §2
[23] = tested on: A 172; assay: Induction of morphological changes in human A172 cells assessed as membrane blebbing at 11 uM measured after 48 hrs by Giemsa-staining based microscopic analysis; format: functional, cell-based
[24] = tested on: U-87 MG; assay: Inhibition of colony formation in human U87MG cells assessed as combination index at 1 to 30 uM measured after 24 hrs in presence of arsenic trioxide by crystal violet staining based assay; format: functional, U-87MG ATCC
[25] = tested on: A 172; assay: Induction of morphological changes in human A172 cells assessed as formation of lipid vesicles around nucleus at 17 uM measured after 48 hrs by Giemsa-staining based microscopic analysis; format: functional, cell-based

Sequence of 72 kDa type IV collagenase (Homo sapiens) (P08253 110-660 limits assumed): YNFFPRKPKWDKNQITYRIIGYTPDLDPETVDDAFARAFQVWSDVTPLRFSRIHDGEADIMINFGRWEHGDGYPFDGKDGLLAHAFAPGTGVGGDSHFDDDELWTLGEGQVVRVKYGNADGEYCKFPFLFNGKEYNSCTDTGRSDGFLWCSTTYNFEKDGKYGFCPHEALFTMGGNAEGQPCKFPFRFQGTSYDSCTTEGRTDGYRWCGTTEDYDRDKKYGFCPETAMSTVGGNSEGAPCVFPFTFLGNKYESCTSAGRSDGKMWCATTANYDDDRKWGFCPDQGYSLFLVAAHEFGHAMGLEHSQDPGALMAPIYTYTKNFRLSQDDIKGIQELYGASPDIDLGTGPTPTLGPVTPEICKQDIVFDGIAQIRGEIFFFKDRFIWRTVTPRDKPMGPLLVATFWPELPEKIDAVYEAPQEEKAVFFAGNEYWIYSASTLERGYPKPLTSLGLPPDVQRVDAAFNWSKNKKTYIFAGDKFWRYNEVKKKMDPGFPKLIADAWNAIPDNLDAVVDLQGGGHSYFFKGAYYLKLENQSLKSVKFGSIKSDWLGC

inhibition [1]: Active
SMILES: O=C(/C=C/c1ccc(-c2cccnc2)cc1)c1cccc(O)c1

SMILES: COC(=O)c1cccc(/C=C/C(=O)c2cccc(O)c2)c1
fold change (FC) [2]: 4.3
fold change (FC) [3]: 4.8
fold change (FC) [4]: 3
fold change (FC) [5]: 5.4
fold change (FC) [6]: 4
Activity [7]: Active
fold change (FC) [8]: 1.9
fold change (FC) [9]: 3.2
Activity [10]: Active

SMILES: CCCCCN(CCCCC)S(=O)(=O)c1ccc(C(=O)/C=C/c2cccc(C#N)c2)cc1
fold change (FC) [11]: 9.6
fold change (FC) [12]: 18.9
fold change (FC) [13]: 3.4
fold change (FC) [14]: 2.4
fold change (FC) [15]: 8.7
fold change (FC) [16]: 2.4
fold change (FC) [17]: 10
log2FC [18]: 2.72
fold change (FC) [19]: 11.9
fold change (FC) [20]: 2.4
fold change (FC) [21]: 2.7
fold change (FC) [22]: 34.1

SMILES: CCCCCN(CCCCC)S(=O)(=O)c1ccc(C(=O)/C=C/c2cccc(O)c2)cc1
Activity [23]: Active

SMILES: N#Cc1cccc(/C=C/C(=O)c2ccc(O)cc2)c1
CI [24]: <1
Activity [25]: Active
